Assay results taken from ChEMBL document CHEMBL4414601 (J Med Chem, 2019).
Converted amounts (≈) assume the structure as drawn. The source made the active and inactive calls. No cut-off for these calls is given here.

Assays:
[1] = test system: Plasmodium falciparum; assay: Antiplasmodial activity against Plasmodium falciparum 3D7A erythrocytic stage assessed as reduction in [3H]hypoxanthine incorporation preincubated for 24 hrs followed by [3H]hypoxanthine addition and measured after 24 hrs by microbeta scintillation counting method; type: functional, organism-based
Summary of the method: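 Nine threefold serial dilutions from 5 μM top concentration. Incubated 24 h at 37 °C under 5% CO2/5% O2/90% N2, then 0.2 μCi [3H]-hypoxanthine per well for another 24 h. Cells harvested on glass fibre filters and counted. Data normalized to compound-free parasitized RBCs; IC50 fitted.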

[2] = Lipophilicity, LogD of compound by reverse phase HPLC analysis
[3] = Aqueous solubility of compound; conditions: buffer
[4] = molecular target: Voltage-gated inwardly rectifying potassium channel KCNH2 (Homo sapiens, UniProt Q12809); assay: Inhibition of human ERG expressed in CHO cells by Q-patch clamp assay
Sequence of Voltage-gated inwardly rectifying potassium channel KCNH2 (Q12809 whole entry): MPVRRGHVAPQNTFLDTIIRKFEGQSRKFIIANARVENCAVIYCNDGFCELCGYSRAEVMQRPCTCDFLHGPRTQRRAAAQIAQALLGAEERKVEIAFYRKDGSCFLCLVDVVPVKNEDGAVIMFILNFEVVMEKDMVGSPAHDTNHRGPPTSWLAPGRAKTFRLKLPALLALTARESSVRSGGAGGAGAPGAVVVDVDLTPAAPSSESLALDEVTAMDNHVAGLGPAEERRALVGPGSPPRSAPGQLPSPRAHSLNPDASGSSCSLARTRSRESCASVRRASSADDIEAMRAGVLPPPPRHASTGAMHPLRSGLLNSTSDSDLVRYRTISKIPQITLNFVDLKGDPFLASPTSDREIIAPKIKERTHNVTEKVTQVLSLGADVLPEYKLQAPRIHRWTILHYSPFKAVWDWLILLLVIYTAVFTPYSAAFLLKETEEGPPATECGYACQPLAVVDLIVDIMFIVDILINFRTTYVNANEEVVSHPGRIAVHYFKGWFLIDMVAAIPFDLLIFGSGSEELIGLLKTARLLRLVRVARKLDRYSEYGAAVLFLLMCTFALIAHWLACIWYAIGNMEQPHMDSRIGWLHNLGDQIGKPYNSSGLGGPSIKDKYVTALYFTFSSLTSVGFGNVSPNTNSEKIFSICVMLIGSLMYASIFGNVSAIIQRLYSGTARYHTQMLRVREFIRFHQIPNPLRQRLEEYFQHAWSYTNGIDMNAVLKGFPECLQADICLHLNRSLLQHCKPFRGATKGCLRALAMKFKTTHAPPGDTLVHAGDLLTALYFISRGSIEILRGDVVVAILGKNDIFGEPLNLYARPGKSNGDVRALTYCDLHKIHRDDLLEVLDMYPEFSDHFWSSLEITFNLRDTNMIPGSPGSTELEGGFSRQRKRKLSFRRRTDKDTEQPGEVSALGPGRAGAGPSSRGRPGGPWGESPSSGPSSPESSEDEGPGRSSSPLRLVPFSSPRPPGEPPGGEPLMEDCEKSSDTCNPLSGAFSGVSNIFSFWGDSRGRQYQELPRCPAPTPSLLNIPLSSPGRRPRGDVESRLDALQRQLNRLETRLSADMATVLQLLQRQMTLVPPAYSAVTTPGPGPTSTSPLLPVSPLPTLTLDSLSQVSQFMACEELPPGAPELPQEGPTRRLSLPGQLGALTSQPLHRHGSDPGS

[5] = test system: L929; assay: Cytotoxicity against mouse L929 cells assessed as reduction in viability by dual luciferase reporter gene assay; type: ADME, cell-based
[6] = Permeability of compound by PAMPA
[7] = Clearance in mouse liver microsomes at 0.5 uM measured up to 45 mins in presence of NADPH by HPLC-MS/MS analysis; type: ADME, Microsome
[8] = Clearance in rat liver microsomes at 0.5 uM measured up to 45 mins in presence of NADPH by HPLC-MS/MS analysis; type: ADME, Microsome
[9] = Clearance in human liver microsomes at 0.5 uM measured up to 45 mins in presence of NADPH by HPLC-MS/MS analysis; type: ADME, Microsome
[10] = test system: Plasmodium falciparum; assay: Antiplasmodial activity against […] of Plasmodium falciparum NF54 assessed as reduction in male gametocytes activation preincubated for 48 hrs followed by gametocytes activation and measured after 24 hrs by fluorescence based automated inverted microscopic analysis; type: functional, organism-based
Summary of the method: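 Gametocyte activation was triggered by reduced temperature and ookinete medium containing xanthurenic acid. Male exflagellation centres were detected from a 10-frame video, scoring pixel changes caused by flagellar movement shifting surrounding cells.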

[11] = test system: Plasmodium falciparum; assay: Antiplasmodial activity against […] of Plasmodium falciparum NF54 assessed as reduction in female gametocytes activation preincubated for 48 hrs followed by gametocytes activation and measured after 24 hrs by fluorescence based automated inverted microscopic analysis; type: functional, organism-based
Summary of the method: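 NF54 gametocytes were activated by lowered temperature plus ookinete medium with xanthurenic acid and anti-Pfs25-Cy3 antibody (1/2000 final dilution). Cultures were then kept at 26 °C for 24 h in the dark. Activated females were counted by Cy3 anti-Pfs25 fluorescence, with events gated on size, roundness and fluorescence intensity.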

[12] = test system: Plasmodium falciparum; assay: Antiplasmodial activity against Plasmodium falciparum 3D7A erythrocytic stage assessed as reduction in [3H]hypoxanthine incorporation preincubated for 24 to 120 hrs followed by subculture in absence of compound and measured after 21 to 28 days by microbeta scintillation counting method; type: functional, organism-based
Summary of the method: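 P. falciparum 3D7A cultures were drug-exposed for 120 h, with samples taken every 24 h (24, 48, 72, 96 and 120 h). Viable parasites were quantified by limiting dilution, counting wells with growth after 21 and 28 days by [3H]-hypoxanthine incorporation.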

[13] = molecular target: cGMP-dependent protein kinase (Plasmodium falciparum, UniProt W7JX98); assay: Inhibition of Plasmodium falciparum full length N-terminal His-tagged PKG expressed in Escherichia coli RosettaTM 2(DE3) pLysS cells using FAM-GRTGRRNSI-NH2 as substrate preincubated for 30 mins followed by ATP addition and measured after 30 mins by microfluidic mobility shift assay
Sequence of cGMP-dependent protein kinase (W7JX98 whole entry): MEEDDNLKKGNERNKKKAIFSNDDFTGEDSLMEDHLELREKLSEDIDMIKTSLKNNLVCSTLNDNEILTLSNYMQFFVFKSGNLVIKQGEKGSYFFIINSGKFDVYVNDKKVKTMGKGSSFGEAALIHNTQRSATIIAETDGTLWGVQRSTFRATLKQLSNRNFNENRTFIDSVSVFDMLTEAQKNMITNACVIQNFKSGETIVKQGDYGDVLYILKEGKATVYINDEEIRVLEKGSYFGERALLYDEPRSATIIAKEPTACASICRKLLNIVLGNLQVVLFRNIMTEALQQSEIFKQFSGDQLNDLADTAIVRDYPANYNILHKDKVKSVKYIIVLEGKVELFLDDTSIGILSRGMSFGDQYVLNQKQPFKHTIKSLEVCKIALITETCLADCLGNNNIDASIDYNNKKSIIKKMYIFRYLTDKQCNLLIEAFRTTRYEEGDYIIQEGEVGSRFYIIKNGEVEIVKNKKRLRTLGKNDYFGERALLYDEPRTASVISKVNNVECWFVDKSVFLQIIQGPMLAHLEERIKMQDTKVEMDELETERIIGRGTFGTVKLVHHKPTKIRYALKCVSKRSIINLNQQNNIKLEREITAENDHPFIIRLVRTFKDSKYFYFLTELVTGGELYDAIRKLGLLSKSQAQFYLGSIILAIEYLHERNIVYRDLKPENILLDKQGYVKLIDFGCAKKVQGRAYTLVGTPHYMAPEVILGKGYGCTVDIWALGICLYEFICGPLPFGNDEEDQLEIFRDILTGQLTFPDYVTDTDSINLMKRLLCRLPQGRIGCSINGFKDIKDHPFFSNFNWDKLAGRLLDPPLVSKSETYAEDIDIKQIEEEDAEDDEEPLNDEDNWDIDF

[14] = test system: Plasmodium falciparum; assay: Antiplasmodial activity against Plasmodium falciparum 3D7A asexual erythrocytic stage assessed as reduction in [3H]hypoxanthine incorporation preincubated for 48 hrs followed by [3H]hypoxanthine addition and measured after 24 hrs by microbeta scintillation counting method; type: functional, organism-based
[15] = test system: Plasmodium falciparum; assay: Antiplasmodial activity against Plasmodium falciparum 3D7A asexual erythrocytic stage assessed as reduction in [3H]hypoxanthine incorporation preincubated for 72 hrs followed by [3H]hypoxanthine addition and measured after 24 hrs by microbeta scintillation counting method; type: functional, organism-based
[16] = test system: Plasmodium falciparum; assay: Antiplasmodial activity against Plasmodium falciparum 3D7A harboring with PKG T618Q mutant asexual erythrocytic stage assessed as reduction in [3H]hypoxanthine incorporation preincubated for 48 hrs followed by [3H]hypoxanthine addition and measured after 24 hrs by microbeta scintillation counting method; type: functional, organism-based
[17] = test system: Plasmodium falciparum; assay: Antiplasmodial activity against Plasmodium falciparum 3D7A harboring with PKG T618Q mutant asexual erythrocytic stage assessed as reduction in [3H]hypoxanthine incorporation preincubated for 72 hrs followed by [3H]hypoxanthine addition and measured after 24 hrs by microbeta scintillation counting method; type: functional, organism-based

Fc1ccc(-c2nc(C3CCNCC3)sc2-c2ccnc(Nc3nncs3)n2)cc1
EC50 [1]: 1020 nM
chromatographic logD [2]: 1.82
solubility [3]: 66 µM (≈ 29 µg/mL)
IC50 [4]: 2500 nM
EC50 [5]: 2800 nM
Papp [6]: < 1 ×10⁻⁶ cm/s
CLH [7]: 0.67 mL/min/g
CLH [8]: 0.46 mL/min/g
CLH [9]: 0.55 mL/min/g
EC50 [10]: 140 nM
EC50 [11]: 380 nM

Fc1ccc(-c2nc(N3CCOCC3)sc2-c2ccnc(Nc3ccc(N4CCNCC4)cc3)n2)cc1
EC50 [1]: 1620 nM
chromatographic logD [2]: 3.99
solubility [3]: 38 µM (≈ 19.7 µg/mL)
EC50 [5]: 3300 nM
Papp [6]: 28 ×10⁻⁶ cm/s
CLH [7]: 0.48 mL/min/g
CLH [8]: 0.59 mL/min/g
CLH [9]: 0.4 mL/min/g
EC50 [10]: 1120 nM
EC50 [11]: 1070 nM

Cc1cc(Nc2nccc(-c3sc(C4CCNCC4)nc3C3CC3)n2)ccn1
EC50 [1]: 270 nM
chromatographic logD [2]: 1.99
solubility [3]: 342 µM (≈ 134 µg/mL)
EC50 [5]: 8900 nM
Papp [6]: 18 ×10⁻⁶ cm/s
CLH [7]: 0.87 mL/min/g
CLH [8]: 1.18 mL/min/g
CLH [9]: 0.4 mL/min/g
Activity [12]: Active

CN1CCN(c2ccc(Nc3nccc(-c4sc(C5CCNCC5)nc4-c4ccc(F)cc4)n3)cc2)CC1
EC50 [1]: 700 nM
IC50 [13]: 0.6 nM
chromatographic logD [2]: 2.79
solubility [3]: 41 µM (≈ 21.7 µg/mL)
IC50 [4]: 13200 nM
EC50 [5]: 3800 nM
Papp [6]: 11 ×10⁻⁶ cm/s
CLH [7]: 0.96 mL/min/g
CLH [8]: 1.27 mL/min/g
CLH [9]: 0.53 mL/min/g
EC50 [10]: 260 nM
EC50 [11]: 300 nM

CCc1nc(N)nc(N)c1-c1ccc(Cl)cc1 [PYRIMETHAMINE]
EC50 [1]: 100 nM
EC50 [10]: > 10000 nM
EC50 [11]: > 10000 nM

Fc1ccc(-c2nc(N3CCCC3)sc2-c2ccnc(Nc3ccc(N4CCNCC4)cc3)n2)cc1
EC50 [1]: 770 nM
IC50 [13]: 2 nM
chromatographic logD [2]: 4.43
solubility [3]: 54 µM (≈ 27.1 µg/mL)
EC50 [5]: 3800 nM
Papp [6]: 27 ×10⁻⁶ cm/s
CLH [7]: 1.56 mL/min/g
CLH [8]: 0.81 mL/min/g
CLH [9]: 0.59 mL/min/g

Fc1ccc(-c2nc(C3CCNCC3)sc2-c2ccnc(Nc3cccnn3)n2)cc1
EC50 [1]: 980 nM
chromatographic logD [2]: 2.14
solubility [3]: 123 µM (≈ 53.3 µg/mL)
EC50 [5]: 3200 nM
Papp [6]: 19 ×10⁻⁶ cm/s
CLH [7]: 4.42 mL/min/g
CLH [8]: 0.95 mL/min/g
CLH [9]: 0.47 mL/min/g

CN1CCC(C(=O)Nc2nc(-c3ccc(F)cc3)c(-c3ccnc(Nc4ccc(N5CCNCC5)cc4)n3)s2)CC1
EC50 [1]: 1460 nM
chromatographic logD [2]: 2.2
solubility [3]: 11 µM (≈ 6.3 µg/mL)
EC50 [5]: 7800 nM
Papp [6]: 1 ×10⁻⁶ cm/s
CLH [7]: 0.48 mL/min/g
CLH [8]: 0.46 mL/min/g
CLH [9]: 0.4 mL/min/g
EC50 [10]: 630 nM
EC50 [11]: 1310 nM

Nc1nc(-c2ccc(F)cc2)c(-c2ccnc(Nc3ccc(N4CCNCC4)cc3)n2)s1
EC50 [1]: 1750 nM
chromatographic logD [2]: 2.42
solubility [3]: 24.5 µM (≈ 11 µg/mL)
IC50 [4]: 35500 nM
EC50 [5]: 1800 nM
CLH [7]: 1.47 mL/min/g
CLH [8]: 1.98 mL/min/g
CLH [9]: 0.52 mL/min/g
EC50 [10]: 150 nM
EC50 [11]: 190 nM

Cc1cc(Nc2nccc(-c3sc(C4CCNCC4)nc3-c3ccc(F)cc3)n2)on1
EC50 [1]: 2650 nM
IC50 [13]: 3 nM
chromatographic logD [2]: 2.61
solubility [3]: 66 µM (≈ 28.8 µg/mL)
EC50 [5]: 2300 nM
Papp [6]: 12 ×10⁻⁶ cm/s

C[C@H]1[C@H](OC(=O)CCC(=O)O)O[C@@H]2O[C@@]3(C)CC[C@H]4[C@H](C)CC[C@@H]1[C@@]24OO3 [ARTESUNATE]
EC50 [1]: 30 nM
EC50 [10]: > 10000 nM
EC50 [11]: > 10000 nM

OC(CNc1nccc(-c2sc(C3CCNCC3)nc2-c2ccc(F)cc2)n1)c1ccncc1 (stereo unspecified)
chromatographic logD [2]: 1.79
solubility [3]: 225 µM (≈ 107 µg/mL)
IC50 [4]: 28200 nM
EC50 [5]: 15100 nM
Papp [6]: 1 ×10⁻⁶ cm/s
CLH [7]: 2.08 mL/min/g
CLH [8]: 0.77 mL/min/g
CLH [9]: 5.8 mL/min/g
EC50 [10]: 3670 nM
EC50 [11]: 10600 nM

Fc1ccc(-c2nc(C3CCNCC3)sc2-c2ccnc(Nc3cnccn3)n2)cc1
EC50 [1]: 600 nM
IC50 [13]: 5 nM
chromatographic logD [2]: 2.32
solubility [3]: 68 µM (≈ 29.5 µg/mL)
EC50 [5]: 3200 nM
Papp [6]: 16 ×10⁻⁶ cm/s
CLH [7]: 0.72 mL/min/g
CLH [8]: 0.49 mL/min/g
CLH [9]: 0.4 mL/min/g
EC50 [14]: 1360 nM
EC50 [15]: 690 nM
EC50 [16]: 820 nM
EC50 [17]: 880 nM

CN1CCC(c2nc(-c3ccc(F)c(NS(C)(=O)=O)c3)c(-c3ccnc(NCC4CC4)n3)s2)CC1
EC50 [1]: 1020 nM
chromatographic logD [2]: 3.2
solubility [3]: 311 µM (≈ 161 µg/mL)
IC50 [4]: 1340 nM
EC50 [5]: 17000 nM
Papp [6]: 34 ×10⁻⁶ cm/s
CLH [7]: 1.32 mL/min/g
CLH [8]: 6.22 mL/min/g
CLH [9]: 0.49 mL/min/g
EC50 [14]: 1020 nM
EC50 [16]: > 5000 nM
EC50 [17]: 3900 nM
Activity [12]: inactive

Cc1cc(Nc2nccc(-c3sc(C4CCNCC4)nc3CN3CCCCC3)n2)ccn1
EC50 [1]: 190 nM
EC50 [5]: 20000 nM
Papp [6]: 1 ×10⁻⁶ cm/s
Activity [12]: Active
